Experimental data: ChEMBL document CHEMBL3045897, “Bioactivity of compounds from Acmella oleracea against Tuta absoluta (Meyrick) (Lepidoptera: Gelechiidae) and selectivity to two non-target species” (Pest Manag Sci, 2012)

How the values were obtained:
[1] = Contact toxicity against adult Tetragonisca angustula assessed as mortality at contact LD80 for second-instar larvae of Tuta absoluta measured after 24 hr; format: organism-based; conditions: in vivo, topical or ocular
[2] = Contact toxicity against adult Solenopsis saevissima assessed as mortality at contact LD80 for second-instar larvae of Tuta absoluta measured after 24 hr; format: organism-based; conditions: in vivo, topical or ocular
[3] = Selectivity ratio of LD50 for adult Solenopsis saevissima to LD50 for second-instar larvae of Tuta absoluta
Procedure, shortened: (§1)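 Test solutions in acetone were applied topically at 0.5 µL per insect, with acetone alone as control. Insects were then held individually in petri dishes with food at 25 ± 0.5 °C, 75±5% RH and a 12 h photoperiod. Mortality (dead or motionless) was scored at 24 h. LD50 values came from probit analysis of dose–mortality data for each species, and SLR50 was computed from these LD50 values.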

[4] = Selectivity ratio of LD50 for adult Tetragonisca angustula to LD50 for second-instar larvae of Tuta absoluta; procedure, shortened: as §1
Tetragonisca angustula = test: Contact toxicity against adult Tetragonisca angustula assessed as mortality after 24 hr; format: organism-based; conditions: in vivo, topical_or_ocular
Procedure, shortened: (§2)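 Topical application of 0.5 µL test solution in acetone per insect; controls got 0.5 µL acetone alone. Insects were held singly with food in small petri dishes at 25 ± 0.5 °C, 75±5% RH and a 12 h photoperiod. Mortality (dead or motionless insects) was scored at 24 h.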

Solenopsis saevissima = test: Contact toxicity against adult Solenopsis saevissima assessed as mortality after 24 hr; format: organism-based; conditions: in vivo, topical_or_ocular; procedure, shortened: as §2
Tuta absoluta [5] = test: Contact toxicity against second-instar larvae of Tuta absoluta assessed as mortality after 24 hr; format: functional; procedure, shortened: as §2
Tuta absoluta [6] = test: Ratio of permethrin LD50 to compound LD50 for second-instar larvae of Tuta absoluta assessed as mortality after 24 hr; format: functional

SMILES | mortality at 24 h [1] | mortality at 24 h [2] | Ratio [3] | Ratio [4] | LD50 (Tetragonisca angustula) | LD80 (Tetragonisca angustula) | LD50 (Solenopsis saevissima) | LD80 (Solenopsis saevissima) | LD50 (Tuta absoluta [5]) | LD80 (Tuta absoluta [5]) | Ratio (Tuta absoluta [6])
CC1(C)C(C=C(Cl)Cl)C1C(=O)OCc1cccc(Oc2ccccc2)c1 (stereo not drawn) [PERMETHRIN] | 100% | 100% | 0.00042 | 0.065 | 0.0003 µg/mg | 0.002 µg/mg | 0.046 µg/mg | 1.458 µg/mg | 0.71 µg/mg | 2.57 µg/mg | –
C#CC#CCCCC/C=C/C(=O)NCC(C)C | – | – | – | – | – | 2.02 µg/mg | – | 2.22 µg/mg | – | – | –
C#CC#CCCCC/C=C/C(=O)NC[C@H](C)CC | 59% | 55% | 1.64 | 1.35 | 1.1 µg/mg | 2.26 µg/mg | 1.33 µg/mg | 4.4 µg/mg | 0.81 µg/mg | 1.76 µg/mg | –
C/C=C/C=C\CC/C=C/C(=O)NCC(C)C [Spilanthol] | 58% | 68% | 1.38 | 2.69 | 0.35 µg/mg | 0.81 µg/mg | 0.18 µg/mg | 1.12 µg/mg | 0.13 µg/mg | 0.56 µg/mg | 5
